# T cruzi growth-1 – T. cruzi intracellular proliferation inhibitors, primary screen, cell-based, beta-gal Tulahuen parasites, NIH3T3 host, luminescence. inhibition, % at 8.34 µM. AID 624255, 2012. actives 5.9% (n = 77,000). T. cruzi beta-gal in NIH3T3, GalScreen luminescence, 90 h;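 active means mean inhibition above about 93%, with at least 55% of replicates each passing it, limit read from the data, passing the limit was not always enough; inconclusive means only one of those two conditions holds; inactive means neither condition holds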
# GASC1 inh – inhibitors of GASC-1 (KDM4C) histone demethylase, primary screen, biochemical, single concentration HTS; inhibition, % at 12.5 µM; actives 0.15% (n = 96,000); Lysine-specific demethylase 4C (Homo sapiens), Q9H3R0; GST-KDM4C 2-372, H3K9me3 peptide, LANCE TR-FRET;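 active means mean replicate inhibition above about 25%, with at least 55% of replicates also reaching it, limit read from the data, passing the limit was not always enough; inconclusive means only one of those two conditions met; inactive means neither condition met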
# Target sequence (Q9H3R0 2-372 limits assumed): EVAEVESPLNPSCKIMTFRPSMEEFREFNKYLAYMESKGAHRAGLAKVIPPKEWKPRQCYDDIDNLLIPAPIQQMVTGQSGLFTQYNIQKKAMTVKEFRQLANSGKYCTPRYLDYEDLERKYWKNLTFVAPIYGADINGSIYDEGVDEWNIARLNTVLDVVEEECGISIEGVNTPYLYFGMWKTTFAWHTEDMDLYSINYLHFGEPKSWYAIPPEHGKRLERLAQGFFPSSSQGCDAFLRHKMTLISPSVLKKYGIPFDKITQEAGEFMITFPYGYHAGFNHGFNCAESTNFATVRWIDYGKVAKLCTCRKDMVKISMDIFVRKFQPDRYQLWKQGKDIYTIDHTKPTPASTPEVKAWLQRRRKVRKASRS
#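 Test system: N-terminal GST-fused human GASC-1 (KDM4C) fragment, residues 2-372; quantity: GASC-1 enzyme at 10 nM final in reaction; dosing: single dose; schedule: 30 min demethylation and 1 h detection at room temperature; signal: LANCE TR-FRET, excitation 340 nm, emissions 618 and 671 nm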
# IDH1 R132H inh – inhibitors of IDH1 R132H reductase, primary screen, biochemical, plate reader, single point; diaphorase/resazurin fluorescence, 60 min; Isocitrate dehydrogenase [NADP] cytoplasmic (Homo sapiens), O75874; actives 0.18% (n = 70,000); inhibition, % at 10 µM; in the data active means inhibition above about 34%; inconclusive means no clear call, values can overlap the other calls; inactive means below about 11%;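 further: 0% = DMSO and 100% = no enzyme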
# Pf Dd2 growth – P. falciparum Dd2 growth inhibitors, primary screen, SYBR Green fluorescence, single dose replicates; activity change, % at 10 µM; 72 h; stronger effect = lower value; actives 2.3% (n = 94,000); AID 1159554, 2015; in the data active means activity change below about -80%; inconclusive means no clear call, values can overlap the other calls
# T cruzi growth-2 – T. cruzi intracellular proliferation inhibitors, confirmation, cell-based, NIH3T3 host, beta-gal parasite, luminescence, cherry-pick. shares compounds with T cruzi growth-1. T. cruzi beta-gal in NIH3T3, GalScreen luminescence, 90 h. inhibition, % at 8.35 µM. actives 72% (n = 5,600). AID 651739, 2012;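 active means mean replicate inhibition above about 95% and at least 55% of replicates individually reaching it, limit read from the data; inconclusive means only one of the two criteria is met; inactive means neither criterion is met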
# T cruzi growth-3 – inhibitors of intracellular T. cruzi replication, confirmation, NIH3T3 host cells, beta-gal parasites, cherry-pick, set 2 | inhibition, % at 2.09 µM | shares compounds with T cruzi growth-1 | T. cruzi beta-gal in NIH3T3, GalScreen luminescence, 90 h | actives 21% (n = 5,600) | AID 651740, 2012;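 active means mean inhibition above about 95%, with at least 55% of replicates also reaching it, limit read from the data; inconclusive means meets just one of the two conditions; inactive means meets neither condition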;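 further: plate controls were neutral control median for no effect and positive control median for full effect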
# 3T3 cytotox – cytotoxicity in mouse NIH/3T3 fibroblasts, confirmation, cytotoxicity control for T. cruzi proliferation inhibitor project, cell-based, cherry-pick, single point; actives 14% (n = 5,600); NIH/3T3 viability, CellTiter-Glo ATP luminescence, 90 h; shares compounds with T cruzi growth-1; cytotoxicity (signal decrease), % at 8.35 µM;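 active means mean signal decrease across replicates above about 35% based on untreated-well scatter, with enough replicates individually passing, limit read from the data; inconclusive means no rule stated though some were filed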;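 further: 0% = median of neutral control wells and 100% = median of positive control wells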
# 3T3 cytotox 2 – NIH/3T3 fibroblast cytotoxicity, confirmation, cytotoxicity control, cell-based, cherry-pick, single point, set 2 | NIH/3T3 viability, CellTiter-Glo ATP luminescence, 90 h | shares compounds with T cruzi growth-1 | inhibition, % at 24.9 µM | AID 651744, 2012 | actives 56% (n = 5,600);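 active means mean loss of cell viability signal at or above a set limit, and enough replicates individually reaching it; inconclusive means meets only the mean limit or only the replicate share; inactive means meets neither condition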;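 further: 0% = median of neutral control wells and 100% = median of positive control wells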
# * hit, by the source's call; ? = inconclusive; · = no result given; + = active, no number. Sampled rows, rich in hits. Any-hit rate of the full collection: about 5.9%.
SMILES,T cruzi growth-1,GASC1 inh,IDH1 R132H inh,Pf Dd2 growth,T cruzi growth-2,T cruzi growth-3,3T3 cytotox,3T3 cytotox 2
CN(C(=O)Cc1ccccc1)C(CN1CCCC1)c1ccccc1 (configuration not stated),·,·,0.2,·,·,·,·,·
COc1ccc(C#Cc2ccc([C@H]3[C@@H](CO)N4CCCCN(C(=O)Cc5ccccc5)C[C@@H]34)cc2)cc1,87.3,-2.2,·,-34.1,·,·,·,·
CN(C)CC#Cc1ccc([C@H]2[C@@H](CO)N3CCCCN(C(=O)Cc4ccccn4)C[C@H]23)cc1,61.3,0.6,·,7.3,·,·,·,·
C/C=C/c1ccc([C@@H]2[C@@H](CO)N3CCCCN(C(=O)Cc4cccnc4)C[C@H]23)cc1,52.2,-0.1,·,16.3,·,·,·,·
N#Cc1cccc(-c2ccc([C@@H]3[C@H](CO)N4CCCCN(C(=O)Cc5ccncc5)C[C@@H]34)cc2)c1,92.3,0.2,·,-42.1,·,·,·,·
C=C1[C@@H](C)[C@H]2[C@H](Cc3ccccc3)NC(=O)[C@]23[C@H](OC(C)=O)C=C[C@](C)(O)C(=O)[C@@H](C)C/C=C/[C@H]3[C@@H]1O,·,·,0.5,·,·,·,·,·
O=C(Cc1cccnc1)N1CCCCN2[C@H](CO)[C@H](c3ccc(/C=C/c4ccccc4)cc3)[C@@H]2C1,118.9*,0.2,·,7.6,114.1*,102.4*,?,78.6*
O=C(Cc1cccnc1)N1CCCCN2[C@@H](CO)[C@H](c3ccc(/C=C/c4ccccc4)cc3)[C@@H]2C1,104.6*,0.0,·,7.5,103.7*,73.3,?,104.4*
COc1ccc(C#Cc2ccc([C@@H]3[C@H](CO)N4CCCCN(C(=O)Cc5ccccc5)C[C@@H]34)cc2)cc1,112.1*,-1.3,·,-77.3,100.8*,105.3*,22.4,106.4*
O=C(Cc1ccccc1)N1CCCCN2[C@@H](CO)[C@@H](c3ccc(C#Cc4ccccc4)cc3)[C@@H]2C1,106.2*,-1.8,·,-55.5,99.9*,102.0*,120.5*,104.8*
CCCC#Cc1ccc([C@H]2[C@H]3CN(C(=O)Cc4ccccn4)CCCCN3[C@H]2CO)cc1,119.3*,-0.9,·,-10.3,90.4,41.0,-2.8,22.5
COC(=O)[C@@H]1[C@@H](CO)[C@@H]2Cn3c(ccc(-c4ccccc4F)c3=O)[C@H]1N2CC1CCCC1,+,1.9,·,·,67.5,2.0,22.3,42.1*
COC(=O)[C@@H]1[C@@H](CO)[C@@H]2Cn3c(ccc(C4=CCCCC4)c3=O)[C@H]1N2Cc1ccccn1,94.6,0.5,·,10.3,·,·,·,·
O=C(Cc1ccccc1)N1CCCCN2[C@H](CO)[C@@H](c3ccc(-c4ccccc4)cc3)[C@H]2C1,99.9*,-1.4,·,0.4,?,35.9,11.3,105.2*
N#Cc1cccc(-c2ccc([C@@H]3[C@H](CO)N4CCCCN(C(=O)Cc5ccccc5)C[C@@H]34)cc2)c1,99.5*,-0.7,·,-23.7,104.0*,40.1,-0.7,57.4*
COc1ccc(C#Cc2ccc([C@@H]3[C@@H](CO)N4CCCCN(C(=O)Cc5ccccc5)C[C@H]34)cc2)cc1,76.1,-3.3,·,-32.5,·,·,·,·
N#Cc1cccc(-c2ccc([C@H]3[C@@H](CO)N4CCCCN(C(=O)Cc5ccccc5)C[C@H]34)cc2)c1,108.6*,-0.6,·,5.7,111.0*,80.7,18.9,55.7*
Cc1ccc2c(c1)-c1cc(C)nn1C(c1cccnc1)N2 (configuration not stated),·,·,-0.7,·,·,·,·,·
CC(=O)O[C@@H](c1nc2ccccc2c(=O)n1[C@@H]1C[C@@]2(OC1=O)c1ccccc1N1C(=O)[C@H](C)N(O)[C@@H]12)C(C)C,·,·,0.3,·,·,·,·,·
